Screening data deposited in PubChem BioAssay by several laboratories.
Rows were chosen to be rich in hits. Some 1.6% of all compounds tested hit in one or more screens of this group.
EBV gp42 block – inhibitors of Epstein-Barr virus glycoprotein 42. AID 1085. Fluorescence polarization binding assay, mP read-out. 220,000 compounds, 0.42% hits. inhibition, % (tested at 21.74 µM). Q1HVG2
Target sequence (Q1HVG2 whole entry, looked up): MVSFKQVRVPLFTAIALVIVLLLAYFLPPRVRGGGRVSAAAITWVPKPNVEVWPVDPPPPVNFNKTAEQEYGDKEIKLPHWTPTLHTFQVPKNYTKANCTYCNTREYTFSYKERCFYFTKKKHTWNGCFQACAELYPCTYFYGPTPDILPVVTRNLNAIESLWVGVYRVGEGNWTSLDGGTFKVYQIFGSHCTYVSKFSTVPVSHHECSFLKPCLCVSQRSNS
eIF4E-4G inh – blocks eIF4E binding to eIF4G; P63073+Q04637; TR-FRET eIF4E-eIF4GI(517-606) binding, 2 h; inhibition, % at 21.7 µM; 220,000 compounds, 0.37% hits;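 active = inhibition above about 30%, limit read from the data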;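 note: 0% = full FRET control wells and 100% = background wells lacking eIF4GI fragment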
PKD1 inh – inhibitors of human PKD1 kinase | Q15139 | inhibition, % (test concentration not listed) | 200,000 compounds, 0.056% hits | PKD1 kinase fluorescence polarization assay
RBBP9 inh – human RBBP9 hydrolase inhibition; recombinant RBBP9, FP-Rh probe fluorescence polarization; 220,000 compounds, 0.2% hits; inhibition, % at 7.94 µM; O75884;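 active = inhibition above the campaign mean of all tested compounds plus 3 SD, cut at about 14% in these data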;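 note: plate controls were DMSO wells with RBBP9 for no effect and wells lacking RBBP9 protein for full effect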
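Test system: recombinant human RBBP9; Timing: 30 min then 45 min, 25 °C; Detection: fluorescence polarization; Control set: RBBP9 with DMSO as uninhibited control, no-protein wells as full inhibition; Compound dosing: one concentration, 7.94 µM nominal, 0.794% DMSO; Probe or stimulus: FP-Rh activity-based probe, 375 nM before mixing.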
14-3-3 Bad PPI – disrupts binding of bovine 14-3-3 zeta to phospho-Bad peptide | P63103 | TR-FRET 14-3-3zeta/Dy647-pBad peptide displacement, 1 h | inhibition, % at 21.7 µM | 220,000 compounds, 0.71% hits;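 active = inhibition above about 70%, limit read from the data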;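 note: 0% = full 14-3-3 plus peptide FRET controls and 100% = background without 14-3-3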
Target sequence (P63103 whole entry, looked up): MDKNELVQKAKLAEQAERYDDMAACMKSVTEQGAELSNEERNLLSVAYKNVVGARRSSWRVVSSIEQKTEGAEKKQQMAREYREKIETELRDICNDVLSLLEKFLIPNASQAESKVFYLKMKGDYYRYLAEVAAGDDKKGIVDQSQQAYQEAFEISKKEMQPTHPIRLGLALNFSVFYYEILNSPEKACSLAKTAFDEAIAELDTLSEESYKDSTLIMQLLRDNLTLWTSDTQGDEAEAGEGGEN
Starred values were filed as active, the others as inactive; / = no result shown; [ ] = dose if it differs, or a comment. Cut-off read from the data, not from the text of the source, unless noted: active = inhibition above about 50%; inactive = the rest.

SMILES | EBV gp42 block | eIF4E-4G inh | PKD1 inh | RBBP9 inh | 14-3-3 Bad PPI
C=CCc1ccccc1OCC(O)CN1CCN(C(=O)OCC)CC1 (stereo unspecified) | -3 | 4 | -9 | -8 | 4
Cc1nc(C)c(NC(=O)OC(C)C)cc1NC(=O)OC(C)C | -10 | 2 | 2 | -10 | 1
CCOC(=O)c1cc(-c2ccc(N3CCOCC3)cc2)nn1-c1ccccc1C(=O)O | 32 | 38* | / | -2 | 24
CCOC(=O)N1CCN(C(=O)COc2ccc3c(c2)C(=O)CC2(CCN(C(C)=O)CC2)O3)CC1 | -13 | -2 | 3 | -8 | 95*
O=C(Nc1nccs1)c1ccc(Cl)cc1[N+](=O)[O-] | 1 | 6 | 5 | -3 | 2
COc1ccc(N/C(N)=N/c2nc(CSc3ccc(Cl)cc3)cc(=O)[nH]2)cc1 | -14 | -2 | -7 | -10 | 14
CCOC(=O)c1ccc(Nc2nc(-c3cccnc3)nc3ccccc23)cc1 | -40 | -7 | 11 | -14 | 75*[fluorescence artefact?]
Cc1ccccc1N1C(=O)c2cccc3c(N(C)CCO)ccc(c23)C1=O | 126* | -5 | -38 | -6 | -12
c1ccc(-c2nc(NCC3CCCO3)c3oc4ccccc4c3n2)cc1 (stereo unspecified) | 24 | 2 | -10 | -7 | 70*
CC(=O)NC(=S)Nc1ccc(-c2nc3ccc(C)cc3s2)cc1 | -40 | -27 | 1 | -10 | -9
COc1ccc(Oc2cc(C(F)(F)F)nc(N(C)C)n2)cc1 | -7 | -1 | 1 | -1 | -8
CCCn1c(O)c(N=N)c2ccccc21 | -12 | 1 | 3 | -6 | -5
CC(=O)C1=C(C)N2CCN=C2S1 | 21 | -5 | / | -7 | 5
Cc1ccccc1NC(=O)CSc1ccsc1[N+](=O)[O-] | 70* | 23 | -11 | -6 | 18
CC(C(Sc1ccccc1N)c1ccccc1)[N+](=O)[O-] (stereo unspecified) | -26 | -5 | / | -7 | -2
COc1ccc(CN2CCN(C(=O)CC(C)C)CC2)c(OC)c1OC | -9 | 77* | -3 | -11 | 73*
COc1ccc(N2CCN(C(=O)CCNC(=O)Cn3ccc4ccccc4c3=O)CC2)cc1 | 6 | 78* | 2 | -5 | 55
Cc1nc(N2CCN(c3ccccc3)CC2)[nH]c(=O)c1Cc1ccccc1 | -6 | 3 | 1 | -1 | 92*
C/C(CCc1ccc2c(c1)OCO2)=N\NC(=O)c1ccccc1 | -1 | -2 | -1 | -13 | 4
CCOC(=O)C(C)On1c(-c2ccccc2)nc2ccc([N+](=O)[O-])cc21 (stereo unspecified) | -6 | 13 | -2 | 2 | 2
CCSc1ccc2nnc(-c3cccc(F)c3)n2n1 | -38 | 56* | -7 | -7 | 3
Cc1nc(NC(=O)c2ccccc2)sc1-c1csc(Nc2cccc(F)c2)n1 | 3 | -20 | -7 | -11 | 71*
Cn1cc(Cl)c(C(=O)NC(=S)Nc2sc3c(c2C#N)CCCCC3)n1 | -9 | -2 | 2 | -3 | -3
NNc1ccc(Cl)c(C(=O)O)c1 | -18 | 1 | / | 0 | 2
NC(=S)NN=C(Cc1ccccc1)Cc1ccccc1 | -5 | -2 | -2 | 8 | -5
SMILES | EBV gp42 block | eIF4E-4G inh | PKD1 inh | RBBP9 inh | 14-3-3 Bad PPI
CCN(CC)c1ccc2cc(C(=O)NNC(=O)c3ccc(S(=O)(=O)N4CCCCC4)cc3)c(=O)oc2c1 | 174* | -1 | -5 | -1 | 1
CCCCOc1ccccc1NC(=O)CC1SC(=NCC)N(CC)C1=O (stereo unspecified) | -6 | 7 | 0 | 0 | 76*
Cc1nc(NCCc2cnc[nH]2)c2oc3ccccc3c2n1 | / | / | -1 | 1 | /
CSc1nnc(C)c(=O)n1COC(=O)/C=C/c1ccc2c(c1)OCO2 | -11 | -2 | -3 | 0 | 4
O=C(O)c1ccccc1/C=N/NC(=O)c1cc(-c2ccco2)nc2ccccc12 | 59* | 45* | / | -6 | 70
COc1cc(C(=O)NNC(=O)c2cc(C)[nH]n2)cc(OC)c1OC | -10 | 3 | 0 | 2 | -2
COc1cccc(/C(O)=C/c2nc3ccc(C(=O)NCCc4ccc(Cl)cc4)cc3[nH]c2=O)c1 | 107* | -4 | 3 | 0 | -1
COc1cc(CN2CCN(C(=O)CC(C)C)CC2)cc(OC)c1OC | -22 | 23 | -3 | -9 | 80*
O=c1c2c3c(sc2n2c(=S)[nH]nc2n1-c1ccccc1)CCC3 | -5 | 38* | / | -6 | -4
O=C(N/N=C/c1cccc([N+](=O)[O-])c1)c1cc2c(ccc3ccccc32)o1 | 9 | -47 | 1 | -9 | 69
CC(=O)c1cn(S(=O)(=O)c2ccccc2)c2ccccc12 | 4 | 13 | -1 | -2 | 8
O=c1oc2ccccc2cc1-c1csc(Nc2nc3ccc(F)cc3s2)n1 | 9 | 10 | -16 | -4 | 82*[fluorescence artefact?]
O=c1c2ccccc2sn1-c1nccs1 | -10 | 68* | -1 | 4 | -28
CCOc1ccccc1CN1CCN(CC2=Cc3cc(OC)ccc3OC2)CC1CCO (stereo unspecified) | -5 | 0 | / | -5 | -6
O=C(CSc1cccc[n+]1[O-])Nc1cc2c(cc1Cl)C(=O)c1ccccc1C2=O | -20 | 26 | -12 | -12 | 99*[fluorescence artefact?]
CC(C)N1CCN(Cc2ccc(Sc3nncn3C)o2)CC1CCO (stereo unspecified) | 0 | 94* | / | -12 | -2
O=C(O)c1cc(O)c2c(c1)C(=O)c1cccc(O)c1C2=O | 46 | 9 | 5 | 27* | 74*
CCCCCn1c(N)c(-c2nc3ccccc3o2)c2c([N+](=O)[O-])nn(CC)c(=O)c21 | 55* | 7 | -4 | -6 | 34
O=C(O)c1ccc(N2Cc3ccccc3C2)cc1O | 10 | 7 | -4 | -1 | 50
S=C(NCC1CCCO1)N1CCN(Cc2ccccc2)CC1 (stereo unspecified) | -6 | 4 | 0 | -5 | 70*
CCC(=O)N(CC)Cc1cc(=O)[nH]c2ccccc12 | -11 | 0 | -1 | -13 | 6
CCCCNC(=O)C1(NC(=O)Nc2ccc(C)cc2)CCCCC1 | -5 | 2 | -1 | -5 | -4
Cc1nc(S/C(=C\c2ccc(-c3ccc(C(=O)O)c(Cl)c3)o2)C(=O)O)n[nH]1 | -18 | 10 | / | -10 | 86*
COc1ccc(-n2c(=O)/c(=C\c3cccs3)s/c2=C(/C#N)C(=O)N2CCN(C)CC2)cc1 | -15 | 2 | -6 | 1 | -12
CCCCCn1c(=O)c(C(=O)c2ccccc2)nc2ccccc21 | -11 | 2 | -3 | 1 | -5
Cc1cccc(C(=O)NC2CCN(C(=O)Nc3ccccc3C)CC2)c1 | 8 | 0 | -1 | -8 | 2
CC1CCc2c(sc3nc(CN4CCOCC4)nc(NS(=O)(=O)c4cccc([N+](=O)[O-])c4)c23)C1 (stereo unspecified) | 59* | 6 | 4 | -2 | 11
